# A selection: hits, their analogues and other compounds. The true share with any hit is near 1.8%.
# Mdm2 ligase inh: Mdm2 E3 ligase (human) inhibition; Q00987; cell-based MDM2 ubiquitination luciferase reporter, 2 h; 0 = plate control, 100 = twice control, blank-subtracted; signal enhancement, % at 5 µM; actives 0.11% (n = 210,000); AID 1230;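 active = signal enhancement of 30% or more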;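 note: luminescence tracks abundance of the self-degrading MDM2-luciferase fusion protein; higher signal means inhibition of MDM2 E3 ligase activity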
# Target sequence (Q00987 whole entry, looked up, the tested form may be a part): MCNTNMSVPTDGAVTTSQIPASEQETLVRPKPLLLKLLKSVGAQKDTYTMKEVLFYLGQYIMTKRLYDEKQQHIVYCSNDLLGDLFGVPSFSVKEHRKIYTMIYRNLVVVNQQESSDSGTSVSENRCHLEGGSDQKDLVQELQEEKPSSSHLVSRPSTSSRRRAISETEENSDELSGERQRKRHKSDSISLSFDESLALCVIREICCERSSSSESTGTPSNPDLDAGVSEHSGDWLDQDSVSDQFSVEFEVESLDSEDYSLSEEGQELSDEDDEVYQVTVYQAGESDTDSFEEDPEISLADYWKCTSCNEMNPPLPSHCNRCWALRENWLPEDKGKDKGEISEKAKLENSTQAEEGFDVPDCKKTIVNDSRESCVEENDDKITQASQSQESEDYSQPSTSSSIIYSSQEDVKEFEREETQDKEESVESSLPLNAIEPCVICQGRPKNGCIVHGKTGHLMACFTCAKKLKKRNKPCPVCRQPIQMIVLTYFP
#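 test system = mammalian cells stably expressing self-ubiquitinating, self-degrading MDM2 E3–luciferase fusion | quantity = 2000 cells/well | incubation = cell settling 4 h, compound treatment 2 h, both 37 °C | signal = luminescence with SteadyLite reagent, 15 min at room temperature | evaluation = % enhancement relative to plate controls after blank subtraction | benchmarks = plate controls and plate blanks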
# zVAD death inh: L929 zVAD cell death inhibition; L929 zVAD necroptosis rescue, ATP luminescence, 24 h; with zVAD 60 µM; viability rescue, % at 10 µM; actives 0.38% (n = 220,000);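 active = activation, scaled between plate controls, above about 75%, limit read from the data; inactive = activation under that limit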;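 note: 0% = zVAD with DMSO and 100% = DMSO alone without zVAD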
# Autophagy mod: alters autophagy in cells. MEF GFP-LC3 puncta imaging; test concentration mostly 10 µM. calls only at 10 µM (by protocol). actives 0.98% (n = 190,000). AID 463193;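 active = percentage of spot-positive cells more than 3 SD above its plate mean, without a fluorescence outlier flag or 80% toxicity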;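 note: spot-positive cell cutoff set from DMSO-treated cells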
# TNF necrop inh: inhibitors of TNF-alpha induced necroptosis in Jurkat FADD-/- cells; Jurkat FADD-/- TNF necroptosis rescue, ATP luminescence, 24 h; 0 = TNF only, 100 = no-TNF cells; activation (protection from cell death), % at 10 µM; actives 0.068% (n = 220,000); AID 463075;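 active = activation, meaning protection from cell death, of at least 50% relative to plate controls; inactive = activation below 50%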;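 note: necroptosis triggered by 40 ng/mL TNF-alpha added together with compound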
# Dynein cargo inh: dynein cargo transport inhibition; 3617.4 mouse cells, GR-EGFP nuclear translocation imaging; test concentration mostly 20 µM; stimulated with dexamethasone, 1 µM; stronger effect = lower value; z-score, hits read low; actives 0.47% (n = 220,000); AID 1381;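 active = plate z-score of nuclear minus cytoplasmic receptor signal below a set negative limit, without overly bright fluorescence or cell loss, cut at about -3.5 in these data, passing the limit was not always enough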;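 note: z-score of nuclear minus cytoplasmic ring GR-EGFP intensity difference per well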
#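 medium = tetracycline-free induction medium containing charcoal-stripped FBS | also added = 1.0 µM final dexamethasone stimulus | schedule = 48 h induction, 1 h compound, 30 min dex at 37 °C | technique = fixed, Hoechst-stained cells imaged at 10x for EGFP | measure = GR-EGFP nuclear translocation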
# Active calls of the source: *; i = inactive; nt = no result given; + = active, no number.
SMILES,Mdm2 ligase inh,zVAD death inh,Autophagy mod,TNF necrop inh,Dynein cargo inh
N#CCSc1nnc(-c2sc3ccccc3c2Cl)o1,-34,-1,+,-2,-0.13
CCOC(=O)/C(=N\Nc1ccc(C(C)=O)cc1)c1csc(Nc2ccccc2)n1,9,0,+,-3,-0.7
CCCCCCNC(=O)C(C#N)c1nc2ccccc2nc1N1CCCC1 (stereo unspecified),-15,1,+,2,0.9
Cc1cc(=O)n(C2CCS(=O)(=O)C2)[nH]1 (stereo unspecified),-7,6,i,-2,0.023
CCn1c(/C=C/c2c(C)[nH]c3ccccc23)nc2ccccc2c1=O,-10,2,i,-2,-0.63
C=CCNCCOCCOc1ccc(Cl)cc1C(C)(C)C,2,0,i,4,-0.26
O=C(Nc1ncc(Cc2ccccc2)s1)c1cccs1,-12,83*,i,-3,-0.5
COc1ccc2nc3sc(C(=O)NCc4cccs4)c(N)c3cc2c1,-2,8,+,2,-0.098
CCOc1cc(NC(=S)NCCCN2CCOCC2)c(OCC)cc1NC(=O)c1cccs1,-22,0,+,1,1.2
Cc1cc(C(=O)N=Nc2c(O)n(C(C)C)c3ccccc23)n[nH]1,-4,1,i,-6,-0.24
COc1cccc(C2c3c(C)nn(-c4ccc([N+](=O)[O-])cc4)c3N=C3C(=O)Nc4ccccc4N32)c1 (stereo unspecified),-11,-2,+,-13,0.81
CCOC(=O)C(C(=O)OCC)c1cc(Br)c2noc3c2c1C(=O)c1ccccc1-3,0,37,+,-16,9.3
CCCn1c(=NC(=O)c2ccco2)c(C(=O)OCC)cc2c(=O)n3ccccc3nc21,-9,0,i,-5,-0.64
Cc1cc(Cl)c(OCCCCNC(C)(C)C)c(Br)c1,-9,3,i,4,0.53
CCOC(=O)C(C)CC(C)C(=O)N1CCOCCOCCN(C(=O)C(C)CC(C)C(=O)OCC)CCOCC1 (stereo unspecified),-21,0,i,-1,-0.11
Fc1ccc(C2=NNC(=NCc3ccccc3)SC2)cc1F,-12,57,i,51*,-1
N=c1n(CCN2CCCC2)c2ccccc2n1CC(O)c1ccc(Cl)c(Cl)c1 (stereo unspecified),-11,-6,+,-15,4
Cc1ccc(NC(=S)N(CCCN2CCCC2)Cc2cccn2Cc2ccc(Cl)cc2)cc1Cl,6,-1,+,0,0.62
NNC(=O)c1ccc(CSc2cccc3cccnc23)cc1,-8,2,i,2,-0.18
O=C(NC1CCCCC1)C(c1cccnc1)N(C(=O)c1ccc(Cl)nc1)C1CCCCC1 (stereo unspecified),46*,1,i,0,-0.32
CN(C)C(=O)C(CCN1CCC(O)(c2ccc(Cl)cc2)CC1)(c1ccccc1)c1ccccc1,nt,14,+,-8,-0.19
COc1ccc(C(=O)C(CCCCC(CN(C)C)C(=O)c2ccc(OC)cc2)CN(C)C)cc1 (stereo unspecified),-17,1,i,-6,-0.18
CCCCCNC(=O)C(C#N)c1nc2ccccc2nc1N1CCCC1 (stereo unspecified),-7,0,+,-2,-0.31
COc1cc(C)c(/C=C(\C#N)C(=O)Nc2cccc(C)c2)cc1C(C)C,-10,0,i,2,0.53
COc1ccc(OC)c(NC(=O)c2nc(-c3ccccc3)oc2C)c1,-9,3,i,1,-0.31
SMILES,Mdm2 ligase inh,zVAD death inh,Autophagy mod,TNF necrop inh,Dynein cargo inh
O=C(CCN1CCN(c2ccccc2)CC1)NNC(=S)Nc1ccccc1Cl,0,1,i,0,-0.33
Cn1nc(C(=O)OCC(=O)Nc2ccc(S(N)(=O)=O)cc2)c2ccccc2c1=O,-7,0,nt,2,0.23
OCCN1CCN(CC(O)COc2ccc(C34CC5CC(CC(C5)C3)C4)cc2)CC1 (stereo unspecified),-22,-2,+,-16,6.4
CCOC(=O)N1CCN(c2c(N3CCN(c4cccc(C)c4C)CC3)c(=O)c2=O)CC1,-14,1,+,-1,-0.16
Cc1ccc(S(=O)(=O)Nc2ccc(O)c(Sc3ncn[nH]3)c2)cc1,-9,1,i,1,-0.039
Cc1nn(C)c(C)c1N1C(=O)c2cccc3c(N)ccc(c23)C1=O,-15,0,i,-1,-0.57
CC(C)S(=O)(=O)c1csc(C(=O)Nc2ccc(F)cc2)c1N,-21,8,nt,-3,1.4
Cn1cc(Cl)c(C(=O)NC(=S)Nc2sc3c(c2C#N)CCCCC3)n1,-10,3,+,3,-0.061
CN(C(=O)CSc1nnnn1-c1ccccc1)C1CCS(=O)(=O)C1 (stereo unspecified),-25,1,i,2,0.38
CC(C)n1cc(/C=C2\NC(=O)N(c3cccc(Cl)c3)C2=O)c2ccccc21,-7,1,+,1,-0.64
Cc1cccc(CN2CCN(Cc3cccc(-n4cccn4)c3)CC2CCO)n1 (stereo unspecified),1,0,+,0,-0.5
CCCCCCCNc1cccc(C)c1,-2,0,nt,0,-0.9
N/C(=N\c1nc(CSc2ccc(Cl)cc2)cc(=O)[nH]1)Nc1cccc2ccccc12,-8,0,+,-1,-0.45
Cn1c(=S)oc2ccccc21,4,0,nt,0,-0.81
N#CC(C(=O)NCc1ccccc1)c1nc2ccccc2nc1N1CCCC1 (stereo unspecified),-11,0,+,0,1.8
COc1ccc(-c2nc(C)c(C(C)=O)n2O)cc1,30*,0,i,-2,-0.29
Cc1ccccc1-n1c(=O)c2ccccc2n2cnnc12,-18,0,i,-2,0.4
O=C(NCCCn1cccn1)c1cc(COc2ccc(F)cc2Cl)on1,-7,0,i,0,-0.5
Cc1ccc(C2CCN(C(=S)Nc3cccc(C)c3)C2)cc1 (stereo unspecified),2,1,i,1,-0.12
COc1cccc(-c2nn(-c3ccccc3)cc2CN2CCCO2)c1,-8,1,i,1,0.28
CC(C)(C)NC(=O)C(c1cccnc1)N(C(=O)c1ccc(Cl)nc1)C1CCCC1 (stereo unspecified),-5,2,i,0,-1
COC(=O)C1=C(C)N(C)C(=S)NC1c1c(OC)ccc2ccccc12 (stereo unspecified),3,0,+,-2,0.31
Cc1nc2ccc(NC(=S)NC3CCCCC3)cc2nc1C,-15,6,i,-3,-0.47
CC1=NNC(=O)C(CC(=O)Nc2ccc(Cl)c(Cl)c2)C1 (stereo unspecified),-11,1,i,1,-0.54
Cc1ccc(S(=O)(=O)/N=C2/C=C(Sc3ncn[nH]3)C(=O)c3ccccc32)c(C)c1,6,3,i,-9,-3.6*
CCCN(CCC)CCCNC(=S)Nc1ccc2nc(N3CCN(C)CC3)cc(C)c2c1,-6,0,+,-4,-0.26

# High-throughput results from PubChem BioAssay.
